Measurements published in ChEMBL document CHEMBL1125493, “HIV-1 neutralization and tumor cell proliferation inhibition in vitro by simplified analogues of pyrido[4,3,2-mn]thiazolo[5,4-b]acridine marine alkaloids” (J Med Chem, 1992).

Tests used:
MT4 [1] = assay: Cytotoxic effect in cultured MT-4 lymphocytes at a concentration of 2 ug/mL (0.0080 uM/mL).; type: functional, Homo sapiens
Procedure, shortened: (§1)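 MT-4 cells at 5 × 10^4 cells/well, 1 mL total, cultured with compound diluted in RPMI 1640 with 10% FBS, 10 mM HEPES, penicillin/streptomycin and 2 mM glutamine, at 37 °C under 5% CO2. Viability was scored by trypan blue exclusion on days 4 and 7, in triplicate, as % viable cells.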

[2] = Calu3 lung tumor cell proliferation inhibition by the compound in vitro at a concentration of 0.6 uM.; type: functional, Homo sapiens
Procedure, shortened: (§2)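 Tumor cells grown in RPMI-1640 in 1% agar with 5% fetal bovine serum, exposed to the specified concentrations for 1 week. Viability was assessed against a control given distilled water in place of drug. 5-Fluorouracil served as the positive cytotoxic standard. Results are reported as concentration-dependent cell survival.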

[3] = Calu3 lung tumor cell proliferation inhibition by the compound in vitro at a concentration of 6.0 uM.; type: functional, Homo sapiens; procedure, shortened: as §2
[4] = Calu3 lung tumor cell proliferation inhibition by the compound in vitro at a concentration of 60 uM.; type: functional, Homo sapiens; procedure, shortened: as §2
COLO 320DM [5] = assay: COLO 320DM colon tumor cell proliferation inhibition by the compound in vitro at a concentration of 0.6 uM.; type: functional, Homo sapiens; procedure, shortened: as §2
COLO 320DM [6] = assay: COLO 320DM colon tumor cell proliferation inhibition by the compound in vitro at a concentration of 6.0 uM.; type: functional, Homo sapiens; procedure, shortened: as §2
COLO 320DM [7] = assay: COLO 320DM colon tumor cell proliferation inhibition by the compound in vitro at a concentration of 60 uM.; type: functional, Homo sapiens; procedure, shortened: as §2
[8] = test system: Human immunodeficiency virus 1; assay: Inhibitory effect (100 uM) against HIV-1 in human peripheral blood monocyte cells(PBMC) (EC50 ->32.5 ug/mL); type: functional
[9] = test system: Human immunodeficiency virus 1; assay: Protection of MT-4 lymphocytes by the compound against HIV-1 infectivity in vitro at a concentration of 100 ug/mL (0.30 uM/mL); type: functional
Procedure, shortened: (§3)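 Virus (HIV-1 Molt IIIB, ~2 × 10^4 TCID50) preincubated with compound 1 h at 37 °C, 5% CO2. Then added to MT-4 cells (5 × 10^5 cells/well) and cultured at 37 °C. Trypan blue viability counts taken on days 4 and 7, triplicate at each concentration. Controls were infected and uninfected cells. Reported as % viable (surviving) MT-4 cells.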

[10] = test system: Human immunodeficiency virus 1; assay: Protection of MT-4 lymphocytes by the compound against HIV-1 infectivity in vitro at a concentration of 200 ug/mL (0.60 uM/mL); type: functional; procedure, shortened: as §3
[11] = test system: Human immunodeficiency virus 1; assay: Protection of MT-4 lymphocytes by the compound against HIV-1 infectivity in vitro at a concentration of 400 ug/mL (1.20 uM/mL); type: functional; procedure, shortened: as §3
[12] = test system: Human immunodeficiency virus 1; assay: Percent HIV-1 bound to H-9 cells at a concentration of 100(ug/mL).; type: functional
Procedure, shortened: (§4)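 HIV-1 Molt IIIB (50 μL) incubated overnight with compound at 100 μg/mL, then with uninfected H-9 cells 2 h at 37 °C. Washed; stained with HIV-positive human serum (1:100) then FITC anti-human IgG (1:10), 30 min at 4 °C each. Formaldehyde-fixed (0.5%) and analysed by flow cytometry for % virus bound and % binding inhibition.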

[13] = test system: Human immunodeficiency virus 1; assay: Inactivation of HIV-MN strain in MT-4 lymphocytes in vitro at a concentration of 100 ug/mL (0.30 uM/mL).; type: functional
Procedure, shortened: (§5)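 Compound (50 μL) was mixed with 50 μL of HIV-1 Molt IIIB or HIV-MN inoculum in RPMI 1640 for 1 h at room temperature. The mixture was added to 5 × 10^4 MT-4 cells and kept 7 days at 37 °C, 5% CO2. MTT (5.0 mg/mL) was added for 4 h, the reaction was stopped with 0.04 N HCl/2-propanol, and OD was read at 570 nm. % inactivation was calculated from OD relative to uninfected cells and untreated virus, mean of three.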

[14] = test system: Human immunodeficiency virus 1; assay: Inactivation of HIV-MN strain in MT-4 lymphocytes in vitro at a concentration of 200 ug/mL (0.60 uM/mL).; type: functional; procedure, shortened: as §5
[15] = test system: Human immunodeficiency virus 1; assay: Inactivation of HIV-MN strain in MT-4 lymphocytes in vitro at a concentration of 400 ug/mL (1.20 uM/mL).; type: functional; procedure, shortened: as §5
[16] = test system: Human immunodeficiency virus 1; assay: Inactivation of HIV-MoltIIIB strain in MT-4 lymphocytes in vitro at a concentration of 100 ug/mL (0.30 uM/mL).; type: functional; procedure, shortened: as §5
[17] = test system: Human immunodeficiency virus 1; assay: Inactivation of HIV-MoltIIIB strain in MT-4 lymphocytes in vitro at a concentration of 200 ug/mL (0.60 uM/mL).; type: functional; procedure, shortened: as §5
[18] = test system: Human immunodeficiency virus 1; assay: Percent inhibition of HIV-1 binding to H-9 cells at a concentration of 100(ug/mL).; type: functional; procedure, shortened: as §4
[19] = test system: Human immunodeficiency virus 1; assay: Inhibitory effect against HIV-1 induced cytopathic effects(HIV-1 neutralization) in MT-4 lymphocytes at a concentration of 100 ug/mL (0.3000 uM/mL).; type: functional
Procedure, shortened: (§6)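 HIV-1 Molt IIIB (~2 × 10^4 TCID50 in 100 μL) preincubated 1 h at 37 °C with a single compound dose, then added to MT-4 cells (5 × 10^5 cells/well, 1 mL). Cultured at 37 °C, 5% CO2. Viable cells counted by trypan blue exclusion on days 4 and 7. Triplicates; % viable cells. Controls: infected cells (positive), uninfected cells (negative).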

MT4 [20] = assay: Cytotoxic effect in cultured MT-4 lymphocytes at a concentration of 10 ug/mL (0.0300 uM/mL).; type: functional, Homo sapiens; procedure, shortened: as §1
MCF7 [21] = assay: […] breast tumor cell proliferation inhibition by the compound in vitro at a concentration of 0.6 uM.; type: functional, Homo sapiens
Procedure, shortened: (§7)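 Breast tumor cells treated with specified compound concentrations in RPMI-1640 in 1% agar with 5% FBS for 1 week. Viability compared with a control given distilled water in place of drug; 5-fluorouracil as standard cytotoxic drug. Reported as concentration-dependent cell survival.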

MCF7 [22] = assay: […] breast tumor cell proliferation inhibition by the compound in vitro at a concentration of 6.0 uM.; type: functional, Homo sapiens; procedure, shortened: as §7
MCF7 [23] = assay: […] breast tumor cell proliferation inhibition by the compound in vitro at a concentration of 60 uM.; type: functional, Homo sapiens; procedure, shortened: as §7
MT4 [24] = assay: Protection of MT-4 lymphocytes by the compound against HIV-1 infectivity in vitro at a concentration of 25 ug/mL (0.075 uM/mL); type: functional, Homo sapiens; procedure, shortened: as §3
MT4 [25] = assay: Protection of MT-4 lymphocytes by the compound against HIV-1 infectivity in vitro at a concentration of 50 ug/mL (0.150 uM/mL); type: functional, Homo sapiens; procedure, shortened: as §3
MT4 [26] = assay: Cytotoxic effect in cultured MT-4 lymphocytes at a concentration of 100 ug/mL (0.3000 uM/mL).; type: functional, Homo sapiens; procedure, shortened: as §1
MT4 [27] = assay: Cytotoxic effect in cultured MT-4 lymphocytes at a concentration of 2 ug/mL (0.0060 uM/mL).; type: functional, Homo sapiens; procedure, shortened: as §1
MT4 [28] = assay: Protection of MT-4 lymphocytes by the compound against HIV-1 infectivity in vitro at a concentration of 12.5 ug/mL (0.038 uM/mL); type: functional, Homo sapiens; procedure, shortened: as §3
[29] = test system: Human immunodeficiency virus 1; assay: Inactivation of HIV-MoltIIIB strain in MT-4 lymphocytes in vitro at a concentration of 400 ug/mL (1.2u M/mL).; type: functional; procedure, shortened: as §5
[30] = test system: Human immunodeficiency virus 1; assay: Inhibitory effect against HIV-1 induced cytopathic effects(HIV-1 neutralization) in MT-4 lymphocytes at a concentration of 100 ug/mL (0.2000 uM/mL).; type: functional; procedure, shortened: as §6
MT4 [31] = assay: Cytotoxic effect in cultured MT-4 lymphocytes at a concentration of 10 ug/mL (0.0200 uM/mL).; type: functional, Homo sapiens; procedure, shortened: as §1
MT4 [32] = assay: Cytotoxic effect in cultured MT-4 lymphocytes at a concentration of 100 ug/mL (0.2000 uM/mL).; type: functional, Homo sapiens; procedure, shortened: as §1
MT4 [33] = assay: Cytotoxic effect in cultured MT-4 lymphocytes at a concentration of 2 ug/mL (0.0040 uM/mL).; type: functional, Homo sapiens; procedure, shortened: as §1

## Cc1nc2cc3nc4ccccc4cc3cc2s1.Cl
MT4 [1]
  Viability: 85%

## O=C([O-])CSc1ccc2c(c1)c(=O)c1ccccc1n2C1CC1.[Na+]
[2]
  Viability: 104%
[3]
  Viability: 73%
[4]
  Viability: 44%
COLO 320DM [5]
  Viability: 107%
COLO 320DM [6]
  Viability: 108%
COLO 320DM [7]
  Viability: 87%
[8]
  Inhibition: 29%
[9]
  Survival: 83.7%
[10]
  Survival: 81.3%
[11]
  Survival: 86%
[12]
  Bound: 28.7%
[13]
  Inactivation: 11.3%
[14]
  Inactivation: 10%
[15]
  Inactivation: 11.6%
[16]
  Inactivation: 3.9%
[17]
  Inactivation: 23.5%
[18]
  Inhibition: 13.8%
[19]
  Viability: 83.7%
MT4 [20]
  Viability: 96%
MCF7 [21]
  Viability: 91%
MCF7 [22]
  Viability: 86%
MCF7 [23]
  Viability: 44%
MT4 [24]
  Survival: 85.5%
MT4 [25]
  Survival: 89.2%
MT4 [26]
  Viability: 100%
MT4 [27]
  Viability: 96.6%
MT4 [28]
  Survival: 77.3%
[29]
  Inactivation: 23.3%

## CCN(CC)CCCC(C)Nc1c2ccc(Cl)cc2nc2ccc(OC)cc12.Cl.Cl (stereo not drawn) [QUINACRINE DIHYDROCHLORIDE]
[30]
  Viability: 0%
MT4 [31]
  Viability: 88.2%
MT4 [32]
  Viability: 82.1%
MT4 [33]
  Viability: 93.6%
